Experimental findings from ChEMBL document CHEMBL1131800, “Novel carbonic anhydrase isozymes I, II and IV activators incorporating sulfonyl-histamino moieties” (Bioorg Med Chem Lett, 1999) are described below.

The structures appear in SMILES notation.

In assay [1] the target is Carbonic anhydrase 2 (Homo sapiens) (UniProt P00918). In words: In vitro binding affinity against human carbonic anhydrase II (hCA-II human cloned isozyme). In a few lines:
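Human cloned CA II (3.5 nM) preincubated 10 min at room temperature with activator, then esterase assay following 4-nitrophenolate formation (ε 18,400 M-1·cm-1) at pH 7.40. Nonenzymatic hydrolysis was subtracted. Activator was diluted in water from a 1 mM stock down to 0.1 nM. Activation constant Ka is the mean of at least three determinations.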

Assay [2] addresses T1, Carbonic anhydrase 4 (Bos taurus) (UniProt Q95323).
T1 sequence (whole entry): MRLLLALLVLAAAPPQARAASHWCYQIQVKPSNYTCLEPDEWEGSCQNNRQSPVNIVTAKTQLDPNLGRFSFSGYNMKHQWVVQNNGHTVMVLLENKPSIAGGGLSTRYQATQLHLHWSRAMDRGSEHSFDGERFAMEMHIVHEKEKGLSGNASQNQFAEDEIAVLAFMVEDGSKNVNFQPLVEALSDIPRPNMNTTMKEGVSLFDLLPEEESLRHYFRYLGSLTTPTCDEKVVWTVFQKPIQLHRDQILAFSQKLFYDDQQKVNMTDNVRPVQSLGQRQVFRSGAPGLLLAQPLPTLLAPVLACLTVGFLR
In words: In vitro […] activity against bovine carbonic anhydrase IV (bCA IV) purified from lung microsomes. The method, boiled down:
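Bovine lung microsomal CA IV (31 nM) was preincubated 10 min at room temperature with activator, then assayed by the esterase method. 4-Nitrophenolate formation was measured at pH 7.40 (ε 18,400 M-1·cm-1), minus the uncatalysed rate. Activator came from a 1 mM aqueous stock diluted to 0.1 nM. Ka is the mean of ≥3 runs.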

The target of assay [3] is Carbonic anhydrase 1 (Homo sapiens) (UniProt P00915). In words: In vitro binding affinity against human carbonic anhydrase I (hCA-I human cloned isozyme). The method, boiled down: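 Human cloned CA I (12 nM) preincubated 10 min at room temperature with activator, then esterase assay on 4-nitrophenyl ester hydrolysis. Read-out was 4-nitrophenolate (ε 18,400 M-1·cm-1) at pH 7.40, with nonenzymatic rate subtracted. Activator stock was 1 mM in distilled-deionized water, diluted down to 0.1 nM. Ka is the mean of ≥3 determinations.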
Chain of Carbonic anhydrase 1 (Homo sapiens) (P00915 2-261 limits assumed): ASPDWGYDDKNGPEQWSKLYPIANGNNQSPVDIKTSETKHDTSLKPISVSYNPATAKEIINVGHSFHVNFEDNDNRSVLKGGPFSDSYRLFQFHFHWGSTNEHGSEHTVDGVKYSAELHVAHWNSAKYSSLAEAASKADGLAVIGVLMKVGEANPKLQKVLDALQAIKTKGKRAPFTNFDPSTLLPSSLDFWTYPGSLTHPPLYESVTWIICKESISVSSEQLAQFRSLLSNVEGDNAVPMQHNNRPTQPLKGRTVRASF

Consider `O=C(O)c1ccc(S(=O)(=O)NCCc2c[nH]cn2)cc1`, for which the values for the Ka in assay [1], in assay [2] and in assay [3] were 0.8 µM, 0.1 µM and 0.06 µM, respectively.
On the same counts, the results for `O=[N+]([O-])c1ccc(S(=O)(=O)NCCc2c[nH]cn2)cc1Cl` are 6 µM, 1.4 µM and 0.12 µM.
On the same counts, the results for `O=S(=O)(NCCc1c[nH]cn1)c1ccc(I)cc1` are 10 µM, 3.2 µM and 0.08 µM.
On the same counts, the results for `NCCc1c[nH]cn1` are 125 µM, 41 µM and 2 µM.
On to `O=S(=O)(Cc1ccccc1)NCCc1c[nH]cn1`, for which the values for the Ka in assay [1], in assay [2] and in assay [3] were 34 µM, 5.4 µM and 0.18 µM, respectively.
`O=S(=O)(NCCc1c[nH]cn1)c1cccs1`: the Ka in assay [1] amounted to 5 µM; in assay [2], 1.1 µM; in assay [3] it was 0.09 µM.
On the same counts, the results for `O=S(=O)(NCCc1c[nH]cn1)c1cccc2ccccc12` are 10 µM, 3.6 µM and 0.26 µM.
In the case of `O=S(=O)(NCCc1c[nH]cn1)c1ccc(Br)cc1`, the Ka came out at 10 µM in assay [1], 3 µM in assay [2] and 0.09 µM in assay [3].
On the same counts, the results for `O=C(NCCc1c[nH]cn1)NS(=O)(=O)c1ccc(Cl)cc1` are 0.08 µM, 0.01 µM and 0.003 µM.
On the same counts, the results for `Cc1ccccc1S(=O)(=O)NC(=O)NCCc1c[nH]cn1` are 0.15 µM, 0.03 µM and 0.006 µM.
Regarding `O=S(=O)(NCCc1c[nH]cn1)c1cc(Cl)ccc1Cl`, the Ka in assay [1] is 5 µM; in assay [2] it was 0.1 µM; in assay [3], 0.08 µM.
On to `O=[N+]([O-])c1cccc(S(=O)(=O)NCCc2c[nH]cn2)c1`, for which the values for the Ka in assay [1], in assay [2] and in assay [3] were 9 µM, 1.5 µM and 0.12 µM, respectively.
On the same counts, the results for `O=S(=O)(NCCc1c[nH]cn1)C(F)(F)F` are 1.2 µM, 0.15 µM and 0.013 µM.
On the same counts, the results for `COc1ccc(S(=O)(=O)NCCc2c[nH]cn2)cc1` are 22 µM, 6.5 µM and 0.2 µM.
Consider `O=S(=O)(NCCc1c[nH]cn1)c1ccccc1`, for which the Ka in assay [1] was 30 µM; in assay [2], 5 µM; in assay [3] it was 0.21 µM.
Take `Cc1ccc(S(=O)(=O)NCCc2c[nH]cn2)cc1`: the Ka in assay [1] amounted to 28 µM; in assay [2], 7 µM; in assay [3] it was 0.24 µM.
Turning to `Cc1ccc(S(=O)(=O)NC(=O)NCCc2c[nH]cn2)cc1`, the Ka turned out to be 0.1 µM in assay [1], 0.02 µM in assay [2] and 0.005 µM in assay [3].
With `O=S(=O)(NCCc1c[nH]cn1)C(F)(F)C(F)(F)C(F)(F)C(F)(F)F`, the Ka is 0.9 µM in assay [1], 0.05 µM in assay [2] and 0.01 µM in assay [3].
On the same counts, the results for `O=S(=O)(NCCc1c[nH]cn1)c1ccc(F)cc1` are 12 µM, 2.4 µM and 0.11 µM.
On the same counts, the results for `CN(C)S(=O)(=O)NCCc1c[nH]cn1` are 13 µM, 5.3 µM and 0.15 µM.
On the same counts, the results for `O=C(O)c1cccc(S(=O)(=O)NCCc2c[nH]cn2)c1` are 0.5 µM, 0.07 µM and 0.05 µM.
Turning to `Nc1ccc(S(=O)(=O)NCCc2c[nH]cn2)cc1`, the Ka in assay [1] was 14 µM; in assay [2] it was 4.1 µM; in assay [3], 0.13 µM.
On the same counts, the results for `O=[N+]([O-])c1ccccc1S(=O)(=O)NCCc1c[nH]cn1` are 8 µM, 1.6 µM and 0.13 µM.
On the same counts, the results for `Cc1cc(C)c(S(=O)(=O)NCCc2c[nH]cn2)c(C)c1` are 35 µM, 5.9 µM and 0.25 µM.
Turning to `O=C(O)c1ccccc1S(=O)(=O)NCCc1c[nH]cn1`, the Ka in assay [1] worked out at 1.2 µM; in assay [2], 0.12 µM; in assay [3], 0.06 µM.
On the same counts, the results for `CC1(C)C2CCC1(CS(=O)(=O)NCCc1c[nH]cn1)C(=O)C2` (stereo unspecified) are 15 µM, 5.4 µM and 0.17 µM.
On the same counts, the results for `O=S(=O)(NCCc1c[nH]cn1)c1ccc(Cl)cc1` are 13 µM, 2.5 µM and 0.1 µM.
On the same counts, the results for `O=C(NCCc1c[nH]cn1)NS(=O)(=O)c1ccc(F)cc1` are 0.09 µM, 0.02 µM and 0.004 µM.
`O=S(=O)(NCCc1c[nH]cn1)C(Cl)(Cl)Cl`: the values for the Ka in assay [1], in assay [2] and in assay [3] were 13 µM, 3.6 µM and 0.018 µM, respectively.
On the same counts, the results for `CN(C)c1cccc2c(S(=O)(=O)NCCc3c[nH]cn3)cccc12` are 9 µM, 3.2 µM and 0.28 µM.
Regarding `CC(=O)Nc1ccc(S(=O)(=O)NCCc2c[nH]cn2)cc1`, the values for the Ka in assay [1], in assay [2] and in assay [3] were 20 µM, 6 µM and 0.21 µM, respectively.
On the same counts, the results for `O=S(=O)(NCCc1c[nH]cn1)c1cc(Cl)cc(Cl)c1O` are 7 µM, 0.09 µM and 0.1 µM.
On the same counts, the results for `O=S(=O)(NCCc1c[nH]cn1)c1ccc2ccccc2c1` are 9 µM, 3.5 µM and 0.24 µM.
For the compound `O=C(O)c1c(Br)c(Br)c(Br)c(Br)c1S(=O)(=O)NCCc1c[nH]cn1`, the values for the Ka in assay [1], in assay [2] and in assay [3] were 0.3 µM, 0.1 µM and 0.05 µM, respectively.
On the same counts, the results for `O=[N+]([O-])c1ccc(S(=O)(=O)NCCc2c[nH]cn2)cc1` are 10 µM, 1.8 µM and 0.14 µM.
As for `O=S(=O)(NCCc1c[nH]cn1)C(F)(F)C(F)(F)C(F)(F)C(F)(F)C(F)(F)C(F)(F)C(F)(F)C(F)(F)F`, the Ka came out at 0.5 µM in assay [1], 0.03 µM in assay [2] and 0.007 µM in assay [3].
On the same counts, the results for `O=S(=O)(NCCc1c[nH]cn1)c1c(F)c(F)c(F)c(F)c1F` are 0.1 µM, 0.04 µM and 0.006 µM.
